# Screening results (PubChem)
# Only some compounds are listed: those with a hit (about 7.6% of all), similar ones and a draw of the others.
# Jurkat viability: cytotoxicity toward Jurkat cells. Jurkat E6.1 viability, ATP luminescence, 48 h. inhibition, % at 4 µM. 1.2% of 56,000 active;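 active means inhibition above the mean inhibition of all tested compounds plus 3 SD, cut at about 28% in these data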
# DAT uptake mod: modulates human dopamine transporter uptake under cocaine; Q01959; LLC-PK1 hDAT cells, [14C]-dopamine uptake with cocaine IC80; actives deviate in either direction; B-score at 10 µM; 1.3% of 110,000 active;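 active means Z score or B-score, a plate-position-corrected score, falls beyond the plate's 99.7% confidence bounds, in either direction; inactive means both scores lie inside the 99.7% bounds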;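 further: scored against the spread of the other compound wells on the same plate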
# M1 agonist: M1 muscarinic receptor agonism; B-score at 10 µM; 3% of 64,000 active; CHO-M1 cells, Fluo-4 calcium fluorescence, agonist mode; hits give high values;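 active means fluorescence rise, raw or as B-score row- and column-corrected plate score, outside the 99.7% band of its plate's samples, either direction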
# HEK293 NFkB inh: lowers PMA/ionomycin-induced NF-kB signal in HEK293 cells; HEK-293 NF-kB luciferase reporter, luminescence; 0.21% of 62,000 active; inhibition, % at 3 µM;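 active means inhibition above the mean of all tested compounds plus 3 SD, cut at about 40% in these data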;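 further: 0% = stimulated DMSO wells and 100% = 10 µM reference inhibitor 5653914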
#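 Reagent: PMA plus ionomycin mix as NF-kB-activating stimulus. Assay system: NF-kB luciferase reporter HEK-293 cells. Technique: luminescence from luciferase substrate reagent. Incubation: 1 h compound pre-incubation, 16 h PMA/ionomycin at 37 °C. Benchmarks: DMSO only as uninhibited control, 10 µM reference inhibitor as full inhibition. Repeats: tested once.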
# D1 allo mod: allosterically modulates the human D1 dopamine receptor; P21728; HEK293 D1, CRE-luciferase, dopamine EC30 potentiation; actives deviate in either direction; B-score at 10 µM; 5.9% of 58,000 active;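 active means luminescence count or its row- and column-corrected plate score outside the 99.7% band of the plate's sample wells, on either side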
# M1 antagonist: M1 muscarinic receptor (rat) antagonism; P08482; CHO-M1 cells, Fluo-4 calcium, ACh EC80 antagonist mode; hits give low values; B-score at 10 µM; 3.4% of 64,000 active;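 active means calcium fluorescence response, raw or row-and-column corrected B-score, differing from the plate sample mean either way at a set confidence level, mostly lower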
# D1 PAM confirm: D1 receptor (human) allosteric modulation, confirmed; shares compounds with D1 allo mod; luminescence at 10 µM; 88% of 2,200 active; HEK293 D1 CRE-luciferase, dopamine EC30 potentiation; hits give high values; AID 642;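 active means luminescence in either of two replicates above the same-plate mean plus 3 SD of the low-dose dopamine control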
# D1 ag no DA: activates D1 CRE-luciferase signal without dopamine present. HEK293 D1 CRE-luciferase, luminescence, no dopamine; hits give high values. shares compounds with D1 allo mod. luminescence at 10 µM. 0.8% of 1,900 active. AID 646; in the data active means luminescence above about 3900
# Isoprot counter: isoproterenol response counter-screen activity for D1 modulators. shares compounds with D1 allo mod. HEK293 D1 CRE-luciferase, isoproterenol EC30 counter-screen. calls only at 10 µM. 63% of 2,200 active;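 active means luminescence in either replicate above plate mean of wells with a partly effective reference agonist dose plus 3 SD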;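 further: isoproterenol raises cAMP through native beta-adrenoceptor Gs so signal bypasses D1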
# An asterisk follows results filed as active; i = inactive; nt = not tested or not shown; + = active, no number.
SMILES,Jurkat viability,DAT uptake mod,M1 agonist,HEK293 NFkB inh,D1 allo mod,M1 antagonist,D1 PAM confirm,D1 ag no DA,Isoprot counter
CCOC(=O)c1c(NC(=O)c2cccs2)sc(C)c1CC,-4,0.23,nt,23,3.8*,nt,10804*,1624,i
c1ccc(-c2nc(NCc3ccco3)c3ccccc3n2)nc1,16,-0.077,-0.25,10,-0.15,2.1,nt,nt,nt
O=c1c2ccccc2nc(SCc2cn3ccsc3n2)n1-c1ccccc1F,2,0.00018,0.66,18,5.7*,1.1,14876*,1836,+
O=C(C1CCC1)N1CCc2cc(S(=O)(=O)N3CCN(c4ccccn4)CC3)ccc21,0,0.61,-0.065,10,6.1*,-0.41,10104*,nt,+
O=C(NC1CCCCC1)c1ccc(Cn2cc(Br)cn2)o1,6,0.62,0.6,1,0.012,0.73,nt,nt,nt
CSc1nc(-c2ccco2)nn1S(=O)(=O)c1ccccc1,-4,0.46,0.012,16,6.6*,-0.34,19196*,1648,+
COc1cccc(-n2c(SC3CCOC3=O)nc3ccccc3c2=O)c1 (stereo not drawn),-1,-1,-0.14,11,13*,-0.21,13364*,1604,+
Cc1ccc(N2CC(c3nc4ccccc4[nH]3)CC2=O)c(C)c1 (stereo not drawn),-3,0.16,-0.42,7,11*,0.19,6760,1648,i
C=CCn1c(SCC(=O)N2CCOCC2)nc2sc3c(c2c1=O)CCCC3,-1,3.1*,0.66,17,3.4*,-1.7,7424*,1576,+
FC(F)(F)c1nnc2sc(-c3cccs3)nn12,0,0.47,0.39,10,22*,0.22,10532*,1524,+
COC(=O)COc1nc(C)c(Br)c(OC)n1,4,-0.99,0.86,25,0.061,0.91,nt,nt,nt
COc1ccc(C2C(C(=O)Nc3cc(C)on3)c3ccccc3C(=O)N2C)cc1OC (stereo not drawn),nt,-0.033,0.0094,6,0.57,0.79,nt,nt,nt
CN(C)C=Nc1ncc2c3ccccc3n(Cc3ccccc3)c2c1C#N,6,0.58,0.55,2,-2.1,0.21,nt,nt,nt
COc1cccc(OC)c1OCc1cc(C2C3CCCC=C3C(C#N)=C(N)C2(C#N)C#N)c(C)cc1C (stereo not drawn),nt,1.3,nt,nt,nt,nt,nt,nt,nt
Cc1ccc(CNC(=O)C2C3C=CC4(CN(Cc5cccnc5)C(=O)C24)O3)cc1 (stereo not drawn),1,-0.017,0.18,21,-0.11,-0.79,nt,nt,nt
O=C(NCc1ccccc1)c1cccc(NC(=O)c2ccco2)c1,nt,1.5,0.058,29,-0.15,-0.23,nt,nt,nt
COc1ccc(OC)c2c1sc(=NC(=O)c1ccco1)n2C,-6,1.1,-1.5,0,3.2*,-2.5,13568*,1564,+
COc1ccc(CNC(=O)c2cnn3c(C(F)F)cc(C)nc23)cc1OC,9,0.51,-2.7,-3,3.9*,-0.72,8268*,1472,+
COc1cc(OC)cc(-c2nc3cc(C)ccc3o2)c1,3,-0.0073,0.061,-55,0.067,-0.21,nt,nt,nt
CC1CCN(CC(C)CNC(=O)c2cc(-c3ccccn3)nc3ccccc23)CC1 (stereo not drawn),nt,-0.23,nt,nt,nt,nt,nt,nt,nt
CCOC(=O)c1c(NC(=O)CC)sc(C(=O)N2CCCCC2)c1C,nt,0.86,nt,nt,nt,nt,nt,nt,nt
Cn1c(=O)[nH]c(=O)c2c1nc(NC1CCCCC1)n2Cc1ccccc1,-1,0.72,0.31,12,6.8*,0.015,8436*,1500,+
CCOC(=O)C1=C(C)OC(N)=C(C(=O)OCC)C1c1cccnc1 (stereo not drawn),0,-0.6,-0.15,22,-0.41,-0.44,nt,nt,nt
Cc1ccc(-n2ncc(C#N)c2/N=C/N2CCOCC2)cc1,0,0.84,-0.16,5,14*,1.3,14372*,1604,+
CCN(CC)S(=O)(=O)c1ccc2[nH]cc(C(=O)NCCc3ccc(OC)c(OC)c3)c(=O)c2c1,nt,2.9,-0.11,-3,2.2,0.37,nt,nt,nt
